Data on 32 compounds can be found in ChEMBL document CHEMBL1137077, “Design, synthesis, anti-HIV activities, and metabolic stabilities of alkenyldiarylmethane (ADAM) non-nucleoside reverse transcriptase inhibitors” (J Med Chem, 2004).

Data set [1] has as its system MT4. Nature of the data set: Evaluated for cytotoxicity in mock-infected MT-4 cells. In kind it is functional. The note with it: Homo sapiens. The gist of the method:
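Exponentially growing MT-4 cells were resuspended at 6 × 10⁵ cells/mL in mock-infected wells alongside infected wells, with serial 5-fold compound dilutions run in triplicate. MTT viability was read after 5 days at 540 and 690 nm using the median OD of three wells. CC₅₀ is the concentration reducing OD₅₄₀ of mock-infected controls by 50%.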

Data set [2] relates to Human immunodeficiency virus 2. Kind of data set: Effective concentration required to inhibit cytopathicity of HIV-2(ROD) in MT-4 cells. In kind it is functional, organism-based. The note with it: mt4. The gist of the method: (§1)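 MT-4 cells resuspended at 6 × 10⁵ cells/mL and infected with HIV-1 IIIB or HIV-2 ROD at 100–300 CCID₅₀, with compound added at infection. Serial 5-fold dilutions were run in triplicate. After 5 days, viability was read by MTT reduction at 540 and 690 nm using the median OD of three wells. EC₅₀ is the concentration giving 50% protection from viral cytopathic effect.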

Data set [3] concerns MT4. Nature of the data set: Effective concentration required to inhibit cytopathicity of HIV-1(IIIB) in MT-4 cells; Not active. It counts as functional, cell-based, Homo sapiens. The gist of the method: as §1
Data set [4] can be described thus: Half-life in rat plasma. It counts as ADME.
Data set [5] has as its system Human immunodeficiency virus 1. Nature of the data set: Effective concentration required to inhibit cytopathicity of HIV-1(IIIB) in MT-4 cells. It counts as functional, organism-based. The note with it: Human immunodeficiency virus 1, MT4. The gist of the method: as §1
In data set [6] the test system is MT4. Kind of data set: Effective concentration required to inhibit cytopathicity of HIV-2(ROD) in MT-4 cells. It counts as functional, cell-based. Conditions: Homo sapiens; call rule not given here. The method, boiled down:
as §1

Data set [7] has as its system MT4. Nature of the data set: Evaluated for the ability to inhibit cytopathicity of HIV-1(IIIB) in MT-4 cells. Conditions: Homo sapiens. In kind it is functional, cell-based. The method, boiled down:
as §1

In the data set with MT4 [1], `CCCOc1c(C)cc(C(=CCCCC(=O)OC)c2cc(C)c(OCCC)c(C(=O)OC)c2)cc1C(=O)OC` had a 50% cytotoxic concentration (CC50) greater than 231 µM. Moreover, the EC50 entry (in data set [2]; with MT4 [3]) was “Not Active” each time.

`CCCOC(=O)c1cc(C(=CCCCC(=O)OC)c2cc(C)c(OCCC)c(C(=O)OCCC)c2)cc(C)c1OCCC`: in the data set with MT4 [1], the CC50 was greater than 209 µM. Further, the EC50 entry (in data set [2]; in the data set on MT4 [3]) was “Not Active” each time.

Regarding `COC(=O)CCCC=C(c1cc(Br)c(OC)c(C(=O)OC)c1)c1cc(Br)c(OC)c(C(=O)OC)c1`, in data set [4], the half-life was 6.2 min. In the data set with MT4 [1], this compound gave a CC50 of 91 µM. Moreover, the EC50 entry in data set [2] is “Not Active”; in data set [5], 0.3 µM.

`C#CCCCC=C(c1cc(Br)c(OC)c(C(=O)OC)c1)c1cc(Br)c(OC)c(C(=O)OC)c1` returned a half-life in data set [4] of 18.9 min. Further, in the data set with MT4 [1], the CC50 is 57.8 µM. The values for the EC50 entry in data set [2] and in data set [5] were “Not Active” and 0.7 µM, respectively.

For the compound `COC(=O)CCCC=C(c1cc(C)c(OC)c(C(=O)OC)c1)c1cc(C)c(OC)c(C(=O)OC)c1`, in data set [4], the half-life came out at 42.9 min. The compound further had a CC50 in the data set on MT4 [1] of 6.1 µM. Further, the concentration giving a half-maximal response (EC50) result is “Not Active” in data set [2] and 1 µM in data set [5].

In the data set with MT4 [1], `CCCCCC=C(c1cc(Cl)c(OC)c(C(C)=O)c1)c1cc(Cl)c(OC)c(C(C)=O)c1` gave a CC50 of 47.1 µM. Also, the EC50 entry (in data set [2]; with MT4 [3]) was “Not Active” each time.

In data set [4], `COC(=O)c1cc(C(=CCCCc2ccccc2)c2cc(Br)c(OC)c(C(=O)OC)c2)cc(Br)c1OC` returned a half-life of 55 min. Besides, in the data set on MT4 [1], the CC50 was greater than 198 µM. In addition, the EC50 came to 29.3 µM in the data set with MT4 [6] and 2.6 µM in data set [5].

In the data set on MT4 [1], `CCCCCC=C(c1cc(Cl)c(OC)c(C(=S)OC)c1)c1cc(Cl)c(OC)c(C(=S)OC)c1` yielded a CC50 of 181 µM. Also, the EC50 entry (in data set [2]; with MT4 [3]) was “Not Active” in each case.

`COC(=O)CCCC=C(c1cc(Cl)c(OC)c(C(=O)OC)c1)c1cc(Cl)c(OC)c(C(=O)OC)c1` gave a half-life in data set [4] of 5.8 min. This compound also gave a CC50 in the data set with MT4 [1] of 160 µM. Moreover, the values for the EC50 (in the data set with MT4 [6]; in data set [5]) were 25 µM and 0.6 µM, respectively.

For `CCCOC(=O)CCCC=C(c1cc(C)c(OC)c(C(=O)OC)c1)c1cc(C)c(OC)c(C(=O)OC)c1`, the half-life in data set [4] is 5.2 min. The compound also had a CC50 with MT4 [1] of 93.4 µM. The values for the EC50 entry in data set [2] and in data set [5] were “Not Active” and 3.5 µM, respectively.

`COC(=S)CCCC=C(c1cc(Cl)c(OC)c(C(=S)OC)c1)c1cc(Cl)c(OC)c(C(=S)OC)c1` came in with a 50% cytotoxic concentration (CC50) in the data set with MT4 [1] greater than 218 µM. Moreover, the EC50 result in data set [2] is “Not Active”; in data set [5], 35.4 µM.

Compound `COC(=O)CCCC=C(c1cc(Cl)c(OC)c(C(=O)SC)c1)c1cc(Cl)c(OC)c(C(=O)SC)c1` gave a half-life in data set [4] of 55.3 min. The CC50 with MT4 [1] is greater than 224 µM. Moreover, the values for the EC50 entry in data set [2] and in data set [5] were “Not Active” and 1.8 µM, respectively.

The compound `C#CCCCC=C(c1cc(Cl)c(OC)c(C(=O)OC)c1)c1cc(Cl)c(OC)c(C(=O)OC)c1` gave a half-life in data set [4] of 20.6 min. This compound also showed a CC50 with MT4 [1] of 143 µM. Moreover, the EC50 result in data set [2] is “Not Active”; in data set [5] it was 1.1 µM.

In the case of `CCOc1c(C)cc(C(=CCCCC(=O)OC)c2cc(C)c(OCC)c(C(=O)OC)c2)cc1C(=O)OC`, the half-life in data set [4] worked out at 9 min. The same compound registered a CC50 with MT4 [1] of 73 µM. Moreover, the EC50 entry in data set [2] was “Not Active”; in data set [5] it was 3.7 µM.

For the compound `COC(=O)c1cc(C(=CCCCC(=O)OC(C)C)c2cc(Br)c(OC)c(C(=O)OC)c2)cc(Br)c1OC`, the half-life in data set [4] amounted to 5.7 min. Also, it took 35.3 µM to reach half-maximal cytotoxicity with MT4 [1] (CC50). In addition, the figures for the EC50 result in data set [2] and in data set [5] were “Not Active” and 2.7 µM, respectively.

In turn, `COC(=O)CCCC=C(c1ccc(OC)c(OC)c1)c1ccc(OC)c(OC)c1` gave a half-life in data set [4] of 0.9 min. Moreover, the midpoint of cytotoxicity in the data set with MT4 [1], the CC50, lay at 7.4 µM. Besides, the EC50 result (in data set [2]; in the data set with MT4 [3]) was “Not Active” in each case.

`COC(=O)CCCC=C(c1ccc(OC)cc1OC)c1ccc(OC)cc1OC`: the half-life in data set [4] came to 2.6 min. Also, it took 5.9 µM to reach half-maximal cytotoxicity in the data set with MT4 [1] (CC50). In addition, the EC50 entry (in data set [2]; in the data set with MT4 [3]) was “Not Active” in each case.

In data set [4], `CCCOC(=O)CCCC=C(c1cc(Cl)c(OC)c(C(=O)OC)c1)c1cc(Cl)c(OC)c(C(=O)OC)c1` had a half-life of 7.4 min. Moreover, the CC50 in the data set with MT4 [1] was found to be 159 µM. For the same compound, the values for the EC50 result in data set [2] and in data set [5] were “Not Active” and 3.1 µM, respectively.

Regarding `COC(=O)CCC/C=C(/c1ccc(OC)c(OC)c1)c1cc(C)c(OC)c(C(=O)OC)c1`, the half-life in data set [4] is 19.2 min. This compound showed a CC50 in the data set on MT4 [1] of 0.25 µM. Besides, the EC50 entry (in data set [2]; in the data set with MT4 [3]) was “Not Active” throughout.

Turning to `COC(=O)c1cc(C(=CCCCC(=O)OC(C)C)c2cc(C)c(OC)c(C(=O)OC)c2)cc(C)c1OC`, the half-life in data set [4] came out at 1.7 min. It took 59.5 µM to reach half-maximal cytotoxicity in the data set with MT4 [1] (CC50). The results for the EC50 result in data set [2] and in data set [5] were “Not Active” and 3.5 µM, respectively.

In data set [4], `COCCCCC=C(c1cc(Br)c(OC)c(C(=O)OC)c1)c1cc(Br)c(OC)c(C(=O)OC)c1` gave a half-life of 35.1 min. In the data set on MT4 [1], this compound came in with a CC50 of 28.6 µM. The EC50 result in data set [2] was “Not Active”; in the data set with MT4 [7], 2.8 µM.

`COC(=O)CCCC=C(c1cc(C#N)c(OC)c(C(=O)OC)c1)c1cc(C#N)c(OC)c(C(=O)OC)c1` yielded a half-life in data set [4] of 12.4 min. The CC50 with MT4 [1] is greater than 247 µM. Besides, the values for the EC50 entry in data set [2] and in data set [5] were “Not Active” and 0.8 µM, respectively.

As for `COCCCCC=C(c1cc(Cl)c(OC)c(COC)c1)c1cc(Cl)c(OC)c(COC)c1`, it took 34 µM to reach half-maximal cytotoxicity with MT4 [1] (CC50). For the same compound, the EC50 result (in data set [2]; with MT4 [3]) was “Not Active” in each case.

`C=CCCCC=C(c1cc(Cl)c(OC)c(C(=O)OC)c1)c1cc(Cl)c(OC)c(C(=O)OC)c1` showed a half-life in data set [4] of 39.3 min. The compound also displayed a CC50 in the data set with MT4 [1] greater than 253 µM. Further, the EC50 with MT4 [6] came to 26.4 µM; in data set [5], 3.7 µM.

Compound `COC(=O)CCC/C=C(\c1ccc(OC)c(OC)c1)c1cc(Cl)c(OC)c(C(=O)OC)c1` had a CC50 with MT4 [1] of 8.7 µM. Further, the EC50 result (in data set [2]; with MT4 [3]) was “Not Active” each time.

In data set [4], `CCCOC(=O)CCCC=C(c1cc(Br)c(OC)c(C(=O)OC)c1)c1cc(Br)c(OC)c(C(=O)OC)c1` had a half-life of 3.4 min. Also, the CC50 with MT4 [1] was 114 µM. The EC50 entry is “Not Active” in data set [2] and 2.2 µM in data set [5].

In turn, `COc1c(Cl)cc(C(=CCCCCO)c2cc(Cl)c(OC)c(CO)c2)cc1CO` came in with a CC50 in the data set with MT4 [1] of 30.7 µM. The EC50 entry (in data set [2]; with MT4 [3]) was “Not Active” in each case.

As for `CCOC(=O)c1cc(C(=CCCCC(=O)OC)c2cc(C)c(OCC)c(C(=O)OCC)c2)cc(C)c1OCC`, the half-life in data set [4] is 37.7 min. In addition, the CC50 in the data set with MT4 [1] was greater than 231 µM. Moreover, the figures for the EC50 entry in data set [2] and in data set [5] were “Not Active” and 14.1 µM, respectively.

In the data set with MT4 [1], `COC(=O)CCCC(CCCC(=O)OC)=C(c1cc(Br)c(OC)c(C(=O)OC)c1)c1cc(Br)c(OC)c(C(=O)OC)c1` showed a CC50 of 78.1 µM. The EC50 entry (in data set [2]; in the data set with MT4 [3]) was “Not Active” each time.

For `COC(=O)CCC/C=C(\c1cc(C)c(OC)c(C(=O)OC)c1)c1cc(Cl)c(OC)c(C(=O)OC)c1`, the half-life in data set [4] is 9 min. In the data set on MT4 [1], this compound yielded a CC50 of 19.1 µM. For the same compound, the EC50 entry in data set [2] is “Not Active”; in data set [5] it was 0.8 µM.

For the compound `C=CCCCC=C(c1cc(Br)c(OC)c(C(=O)OC)c1)c1cc(Br)c(OC)c(C(=O)OC)c1`, in data set [4], the half-life turned out to be 58.5 min. In the data set on MT4 [1], this compound came in with a CC50 of 62.3 µM. Further, the EC50 entry is “Not Active” in data set [2] and 3 µM in data set [5].

`COC(=O)c1cc(C(=CCCCc2ccccc2)c2cc(Cl)c(OC)c(C(=O)OC)c2)cc(Cl)c1OC` returned a half-life in data set [4] of 76.6 min. In the data set on MT4 [1], this compound had a CC50 greater than 230 µM. Besides, the figures for the EC50 (in the data set on MT4 [6]; in data set [5]) were 113 µM and 13.2 µM, respectively.
